# Test results from PubChem BioAssay AID540324 (Johns Hopkins Ion Channel Center, 2011).
# Unmarked numbers belong to inactive results.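 Rule for the calls: active = maximum inhibition above 30% at any tested concentration, with a dose response curve fitted; inactive = no inhibition at any dose or no dose response curve.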
# Assay: thallium flux inhibition in parental HEK293 cells, SAR follow-up, counter-screen for KCNK9 inhibitor project, cell-based, FluxOR thallium flux, concentration-response, set 2 (AID 540324)
# Conditions: FluxOR fluorescence ratio; series mostly up to 30 µM; flux ratio, lower = inhibition: at the top concentration
# Method in brief: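 test system = parental HEK293 cells lacking KCNK9 expression | doses = Ten-concentration dilution series per compound | incubation = dye loading 90 min at room temperature in dark, compound exposure 20 min | measured by = fluorescence of thallium-sensitive FluxOR dye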
row,Compound,"flux ratio, lower = inhibition"
1,CCOc1ccc(NC(=O)c2cccc(NC(=O)C3CCCC3)c2)cc1,0.2
2,CCOc1ccccc1C(=O)Nc1cccc(NC(=O)C2CCCC2)c1,0.124
3,CC(c1ccccc1)n1c(-c2ccco2)n[nH]c1=S (stereo not given),0.248
4,CCOc1ccccc1NC(=O)c1cccc(NC(=O)CC2CCCCC2)c1,0.151
5,O=C(Nc1cccc(NC(=O)c2ccccc2C(F)(F)F)c1)c1ccccc1,0.163
6,CC(C1CC2CCC1C2)n1c(C2CCOC2)n[nH]c1=S (stereo not given),0.185
7,O=C(Nc1cccc(NC(=O)c2ccsc2)c1)c1ccccc1,0.179
8,CCOc1ccccc1NC(=O)c1cccc(NC(=O)c2cccc(OC)c2)c1,0.162
9,Cc1cccc(-c2n[nH]c(=S)n2C(C)C2CC3CCC2C3)c1 (stereo not given),0.534
10,CCOc1ccccc1NC(=O)c1cccc(NC(=O)C2CCCCC2)c1,0.149
11,COc1cccc(OC)c1C(=O)Nc1cccc(NC(=O)c2cccc(C)c2)c1,0.166
12,CC(C1CC2CCC1C2)n1c(-c2ccccc2Cl)n[nH]c1=S (stereo not given),0.205
13,CCOc1ccccc1NC(=O)c1cccc(NC(=O)c2ccccc2OC)c1,0.161
14,O=C(Nc1cccc(NC(=O)c2cccs2)c1)c1ccccc1,0.153
15,CCOc1ccccc1NC(=O)c1cccc(NC(=O)C2CCOC2)c1 (stereo not given),0.19
16,CC(C1CC2CCC1C2)n1c(-c2cccc(Cl)c2)n[nH]c1=S (stereo not given),0.406
17,CCOc1ccccc1NC(=O)c1cccc(NC(=O)c2cccc(C)c2)c1,0.153
18,CCOc1ccccc1NC(=O)c1cccc(NC(=O)c2ccc(C(F)(F)F)cc2)c1,0.208

row,Compound,"flux ratio, lower = inhibition"
1,O=C(Nc1cccc(NC(=O)c2ccccc2)c1)c1ccccc1,0.194
2,CCOc1ccccc1NC(=O)c1cccc(NC(=O)C2CC2)c1,0.168
3,Cc1ccccc1C(=O)Nc1cccc(NC(=O)c2ccccc2)c1,0.152
4,CCOc1ccccc1NC(=O)c1cccc(NC(=O)c2ccc(Cl)cc2)c1,0.2
5,COc1ccccc1NC(=O)c1cccc(NC(=O)C2CCCC2)c1,0.143
6,O=C(Nc1cccc(NC(=O)C2CCCCC2)c1)c1ccccc1,0.154
7,COc1cccc(C(=O)Nc2cccc(NC(=O)c3ccccc3)c2)c1,0.175
8,COc1ccccc1NC(=O)c1cccc(NC(=O)c2ccccc2)c1,0.176
9,Cc1ccc(C(=O)Nc2cccc(NC(=O)c3ccccc3)c2)cc1,0.192
10,CCOc1ccccc1NC(=O)c1cccc(NC(=O)C2CCCC2)c1,0.16
11,Cc1cccc(C(=O)Nc2cccc(NC(=O)c3ccco3)c2)c1,0.164
12,Cc1ccc(-c2n[nH]c(=S)n2C(C)C2CC3CCC2C3)cc1 (stereo not given),0.453
13,CC(C1CC2CCC1C2)n1c(-c2ccccc2)n[nH]c1=S (stereo not given),0.379
14,CC(C1CC2CCC1C2)n1c(-c2ccsc2)n[nH]c1=S (stereo not given),0.245
15,Cc1cccc(C(=O)Nc2cccc(NC(=O)c3ccccc3Cl)c2)c1,0.163
16,CCOc1ccccc1NC(=O)c1cccc(NC(=O)C(C)(C)C)c1,0.172
17,CCOc1ccccc1C(=O)Nc1cccc(NC(=O)c2cccc(C)c2)c1,0.15
